These results are taken from PubChem BioAssay AID624467 (The Scripps Research Institute Molecular Screening Center, 2012).

Among all 360,000 compounds or so, about 3,600 (1%) were called active.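 Rule for the calls: active = activation above the mean activation of all test compounds in the run plus 3 SD (cut at about 38% in these data); inactive = the rest.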 For the sample, actives were picked, then their nearest neighbours and some compounds at random.

Chain of Trace amine-associated receptor 1 (Homo sapiens) (Q96RJ0 whole entry, looked up): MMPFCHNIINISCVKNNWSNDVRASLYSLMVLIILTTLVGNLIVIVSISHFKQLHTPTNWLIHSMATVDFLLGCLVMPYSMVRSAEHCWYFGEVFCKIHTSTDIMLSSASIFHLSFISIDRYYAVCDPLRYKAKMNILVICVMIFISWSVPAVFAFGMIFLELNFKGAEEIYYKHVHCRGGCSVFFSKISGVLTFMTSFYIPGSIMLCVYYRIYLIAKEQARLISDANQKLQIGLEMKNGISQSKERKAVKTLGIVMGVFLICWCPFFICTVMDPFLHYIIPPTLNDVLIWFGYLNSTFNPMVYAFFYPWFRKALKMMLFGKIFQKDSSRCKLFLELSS

The experiment addresses Trace amine-associated receptor 1 (Homo sapiens) (UniProt Q96RJ0). Briefly: human TAAR1 agonists, primary screen, Fluo-8 calcium fluorescence, CHO RD-HGA16 cells (AID 624467). Conditions: CHO RD-HGA16 TAAR1, Fluo-8 calcium fluorescence; at 3 µM; hits give high values; vehicle wells 0%, saturating PEA agonist 100%. A digest of the protocol:
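System: CHO RD-HGA16 cells carrying human TAAR1 plus Gα16; Incubation: 17-24 h seeding, 75 min 37 °C dye, 30 min RT; Measured by: Fluo-8 fluorescence, 5 s baseline then 140 s kinetic read; Control set: DMSO and PEA EC100; Replication: single well for each compound.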
As to `COC(=O)[C@]12C[C@H](CC(=O)NCc3ccc(OC)c(OC)c3)C(=O)N(Cc3ccccc3)C1=C[C@H](C(C)C)O[C@@H]2C1CC1`, the activation is -0.82% (inactive). For `NC(c1csc(NC(=O)Nc2ccccc2Oc2ccccc2)n1)c1ccccc1Cl` (stereo not given) the value was 13.7% (inactive); for `CC(C)CCNC(=O)Cn1c(=O)oc2cc(S(=O)(=O)N3CC(C)CC(C)C3)ccc21` (stereo not given), 4.15% (inactive); for `COc1cc(NC(=O)CN2C(=O)NC(C)(c3ccc(OC(F)F)cc3)C2=O)cc(OC)c1OC` (stereo not given), 5.76% (inactive). With `COc1ccccc1C(c1nnnn1C(C)(C)C)N1CCN(Cc2ccccc2)CC1` (stereo not given), the activation was 7.42% (inactive). As to `COC(=O)C1=C(C)N(Cc2ccc(C(F)(F)F)cc2)C(=NCc2ccc(C(F)(F)F)cc2)NC1c1cccc(Cl)c1` (stereo not given), the activation is 16.8% (inactive).

As to `Cc1cc(OCCCC(=O)NCCN2C(=O)S/C(=C\c3cccnc3)C2=O)ccc1Cl`, the activation was 16.7% (inactive). Consider `NC(N)=Nc1nc2ccc(Br)cc2c(=O)[nH]1`, for which the activation is 10.5% (inactive). Turning to `O=S1(=O)c2ccc(Br)cc2-n2nncc2CN1Cc1cccc(Cl)c1`, the activation is 1.66% (inactive). Regarding `COc1ccc(CNC(=O)COC(=O)C2=Cc3ccccc3OC2)cc1`, the activation is 43.4% (active). Regarding `COc1ccccc1N(CC(=O)NC1CCCC1)C(=O)C1(C)CC(=O)N=C2C=CC(C)=CN21` (stereo not given), the activation is 2.01% (inactive).

`Cc1cc(=O)oc2c(C)c(OCC(=O)NCCc3ccc(S(N)(=O)=O)cc3)ccc12`: the activation was 0.73% (inactive). For the compound `CCOC(=O)C1=C(C(=O)OCC)C2N(Cc3ccc(C#N)cc3)c3ccccc3[C@@]23C[C@@H](C(=O)OC)N(S(=O)(=O)c2ccc(F)cc2)C3=N1` (stereo not given in full), the activation is -0.08% (inactive). As to `O=S1(=O)c2c(cccc2N2CCCC2)O[C@H](COCc2ccccc2)CN1C1CC1`, the activation is 0.87% (inactive). `O=Cc1c(NCCc2cccc(F)c2)c2ccccc2[nH]c1=O`: the activation was 72.1% (active). On to `O=S(=O)(Nc1cc(S(=O)(=O)N2CCOCC2)ccc1N1CCCC1)c1cccs1`, for which the activation was -2.22% (inactive). As to `Nc1[nH]c(C(=O)c2ccc(Br)cc2)c(-c2ccc3c(c2)OCO3)c1C(=O)NCCc1c[nH]c2ccccc12`, the activation is 6.41% (inactive). With `Cc1ccc(NC(=O)CN2C(=O)NC(C)(c3ccc(Cl)cc3)C2=O)c(Br)c1` (stereo not given), the activation is 42.4% (active). On to `C=CC[C@]12C[C@@]3(O[C@H](c4ccc(C(F)(F)F)cc4)N=C3C[C@H](c3ccc(OC)cc3)[C@H]1C)N(C1CCN(Cc3ccccc3)CC1)C2=O`, for which the activation is 0.44% (inactive). For `C[C@@H]1ON(C)[C@H]2C[C@H]3c4cc(N5CCOCC5)ccc4CCN3C[C@@H]12`, the activation is 2% (inactive). The result for `Cc1nc2ccccc2c(C)c1C(=O)c1ccc(F)cc1` reads 12.1% (inactive); that for `CC(C)(C)n1nc(C2CC2)c(Br)c1NC(=O)c1ccccc1F`, -2.19% (inactive); that for `COc1ccc(OC)c(NC(=O)CSc2nc3cccnc3n2C)c1`, 1.87% (inactive).

As to `CCCCCCn1c(CN2CCCC(C)C2)nc2c1c(=O)n(C)c(=O)n2C` (stereo not given), the activation is 0.08% (inactive). For the compound `CCCCc1c(-c2ccc(Br)cc2)ncn1CCc1ccccc1OC`, the activation was 48% (active).

`COc1ccccc1CNC(=O)c1ccc(CS(=O)(=O)c2ccccc2)o1`: the activation was 11.9% (inactive). Turning to `C[C@H](O)[C@@H]1C(=O)N2CCc3c([nH]c4ccccc34)[C@@H]2C[C@@H]1N(C)C(=O)Nc1ccc(F)cc1`, the activation is 9.88% (inactive). Consider `COc1ccc(C2(C)NC(=O)N(CC(=O)c3ccc4c(c3)OCO4)C2=O)cc1` (stereo not given), for which the activation is 25.5% (inactive). The result for `O=C(NCc1ccccc1)[C@@H]1CCCN1C(=O)[C@@H](NS(=O)(=O)c1ccc(F)cc1F)C1CCCCC1` reads -0.54% (inactive); that for `Cc1ccc2nc(CN(C)C(=O)[C@@H](Cc3ccccc3)NC(=O)[C@H]3O[C@@H](n4ccc(=O)[nH]c4=O)[C@H](O)[C@@H]3O)[nH]c2c1`, 1.15% (inactive); that for `CC1(C(=O)NS(=O)(=O)c2cccc(F)c2)CCN1C(=O)c1cccc2ccccc12` (stereo not given), -0.17% (inactive). Regarding `O=C(CCC(=O)n1ncc2ccccc21)NCc1ccccc1Cl`, the activation was 0.3% (inactive). As to `CN1CCCc2nc(-c3ccccc3)ccc21`, the activation is 1.31% (inactive).

Take `O=C(Nc1nnc([C@H]2C[C@H](O)[C@@H](CO)O2)s1)c1cccc(Cl)c1`: the activation was 2.33% (inactive). For `COCCn1c(SC(C)C(=O)NC2CC2)nnc1-c1cccc(C)c1` (stereo not given) the value was 3.19% (inactive); for `CCCCCOc1ccc(CSC2=NCCN2)cc1[N+](=O)[O-]`, 40.3% (active). For the compound `CCCc1ccc(OCC(=O)NNC(=S)NC(=O)c2ccco2)cc1`, the activation was 83.4% (active). For the compound `COC(=O)C1=C(C)N(Cc2cccc(C(F)(F)F)c2)C(=NCc2ccccc2)NC1c1ccc(Cl)cc1` (stereo not given), the activation was 19.1% (inactive). As for `CN(C)S(=O)(=O)N1CCC(Oc2cccc(C(=O)NCCCC3CCCC3)c2)CC1`, the activation is 11.3% (inactive).

Take `Cc1cc(O)ccc1-c1cc(C(=O)NCc2cc(C(F)(F)F)cc(C(F)(F)F)c2)[nH]n1`: the activation is 39.9% (active). Consider `CN[C@H]1C[C@H]2c3[nH]c4c(-c5ccccc5)cccc4c3CCN2C(=O)[C@H]1[C@H](C)O`, for which the activation was 4.95% (inactive). On to `CSc1ccc(CCNC(=O)CS(=O)(=O)Cc2nc(-c3ccccc3F)oc2C)cc1`, for which the activation was 2.41% (inactive). Regarding `CCC(c1nnnn1Cc1ccco1)N(CCc1ccccc1)Cc1cc2ccc(OC)cc2[nH]c1=O` (stereo not given), the activation was 100% (active). In the case of `CCCCCCCCN1C(=O)[C@@H](CC(=O)NCCCC)C[C@@]2(C(=O)OC)C1=C[C@H](C(C)(C)C)O[C@@H]2C`, the activation is -1.86% (inactive). Take `COC(=O)Nc1nc2ccc(C(=O)C3CC3)cc2[nH]1`: the activation is 0.33% (inactive). On to `COc1ccc(NC(=O)COC(=O)Cn2c(C)nc3ccccc32)cc1OC`, for which the activation is 8.05% (inactive). For `Cc1ccc(O)c(NC(=S)NC(=O)COc2ccc(Br)cc2)c1` the value was 108% (active); for `O=C(OCCN=C1NS(=O)(=O)c2ccccc21)c1cccc([N+](=O)[O-])c1`, 0.99% (inactive); for `COc1ccc(CC(N)c2csc(NC(=O)NC(c3ccccc3)c3ccccc3)n2)cc1` (stereo not given), 21.8% (inactive).

For the compound `Brc1cnc2ccccc2c1N1CCCCC1`, the activation is 5.6% (inactive).

In the case of `CCN(CC)P(=O)(Nc1ccc(SC(F)F)cc1)c1ccc(N(C)C)cc1NC(=O)c1ccco1` (stereo not given), the activation was 1.83% (inactive). For `O=S(=O)(Cc1cc(Sc2ccccc2)nc(-c2ccccc2)n1)c1ccccc1`, the activation is 11.3% (inactive). Regarding `COc1ccc2[nH]c(=O)c(CN(Cc3nnnn3CCc3ccccc3)CC3CCCO3)cc2c1` (stereo not given), the activation is 11.8% (inactive). With `COc1ccc(CCN(C)C(=O)C23CC4CC(CC(Cl)(C4)C2)C3)cc1OC`, the activation is -1.21% (inactive). The result for `CCc1nc2ccc(C(=O)N3CCN(c4cccc(Cl)c4)CC3)cc2nc1CC` reads 1.12% (inactive); that for `Cc1cccc(N2CCN(C(=O)c3cnn4c(C(F)F)cc(-c5ccccc5)nc34)CC2)c1C`, -0.23% (inactive); that for `C[C@H]1CN([C@@H](C)CO)C(=O)CCCn2nncc2CO[C@@H]1CN(C)C(=O)Nc1ccc(N2CCN(C)CC2)cc1`, 0.67% (inactive).

Turning to `COCCCn1c(Cc2csc(Nc3cccc(Cl)c3)n2)nnc1SCC(=O)OC1CCCCC1`, the activation was 52.8% (active). Take `CN(C(=O)CN(CCO)CC(=O)N(C)C(C)(C)Cc1ccccc1)C(C)(C)Cc1ccccc1`: the activation was 125% (active). Regarding `Cc1cc2nc3c(=O)n(Cc4ccccc4)c(=O)[nH]c3nc2cc1N`, the activation is 53.8% (active).

As for `CCC(CC)NC(=O)CSc1nnc(-c2c[nH]c3ccccc23)o1`, the activation was 3.45% (inactive). In the case of `CC(C)CNc1cccc2c1S(=O)(=O)N[C@H](CC(C)C)CO2`, the activation was -0.51% (inactive). In the case of `CCOc1ccc(Cn2nnc(C(=O)NCc3ccccc3)c2N)cc1`, the activation was 83.3% (active). With `C=CCNC(=O)COc1coc(CN2CCN(Cc3ccccc3)CC2)cc1=O`, the activation is 2.55% (inactive).

On to `C=CCOc1ccc(C(=O)Nc2ccccc2C(=O)N2CCCC2)cc1`, for which the activation is -0.26% (inactive).

Take `Cc1ccc(NC(=S)Nc2ncccc2C)c(C)c1`: the activation was -3.17% (inactive). `C=CCN1CN(S(=O)(=O)c2ccc(OC)cc2)c2nc3ccccc3nc21`: the activation is 2.16% (inactive). With `O=C1CCN(C(=O)Nc2ccccc2)N1`, the activation is 3.7% (inactive). As to `CC1(C)c2[nH]c3ccccc3c2C[C@H]2C(=O)N(N)CC(=O)N21`, the activation was 4.18% (inactive).

On to `Cc1ccn2c(=O)c(C(=O)NCCC3=CCCCC3)c(O)nc2c1`, for which the activation was 75.2% (active). For `NC(Cc1ccc(F)cc1)c1csc(Nc2nncc3ccccc23)n1` (stereo not given) the value was 35.4% (inactive).

With `CC(C)(C)Nc1c(N)c(=O)oc2ccccc12`, the activation is 9.39% (inactive). As to `O=C(NCC1(N2CCCCC2)CCCCC1)c1cccc(S(=O)(=O)Nc2ccccc2Cl)c1`, the activation was -0.1% (inactive). Regarding `CC(C)C(=O)Nc1nnc(SCC(=O)N2C(C)CCCC2C)s1` (stereo not given), the activation was 2.6% (inactive). With `Cc1ccccc1NC(=S)NC(=O)Cc1ccc(Cl)cc1`, the activation was 82.3% (active). For `CC(C)S(=O)(=O)c1csc(NC(=O)Nc2ccc(Cl)cc2)c1Cl` the value was 17.9% (inactive); for `Cc1ccc(N)cc1CN1CCN(c2ncc(Cc3ccccc3)cn2)CC1`, -0.94% (inactive); for `O=C(c1cc(-c2cccc(O)c2)on1)N1CCc2ccccc2C1`, 31.8% (inactive). As for `O=C(O)/C=C/c1ccc(S(=O)(=O)N2CCCCCC2)cc1`, the activation is 4.85% (inactive). As to `Cc1ccc(NC(=O)Cn2sc3ccccc3c2=O)cc1`, the activation was 37.5% (active). Take `c1ccc2c(c1)C(=NC1CCCCC1)NC2=NC1CCCCC1`: the activation is 83.2% (active).

In the case of `COc1ccc(CNC(=O)c2ccc(-c3cccnc3)c3ccoc23)cc1OC`, the activation is 19.1% (inactive). With `O=C(NC1CC1)C1=C[C@H](c2c[nH]c3ccccc23)C[C@H](OCc2ccc(CO)cc2)O1`, the activation was 5.4% (inactive). With `Cc1ccc2c(c1)C(O)(CC(=O)c1cccnc1)C(=O)N2` (stereo not given), the activation is 0.5% (inactive). As for `CC(C)c1c(C(=O)N/N=C/c2ccccc2C(=O)O)nnn1-c1nonc1N`, the activation was 2.66% (inactive).
